# Results: ChEMBL document CHEMBL4513216, “Probing the Open Global Health Chemical Diversity Library for Multistage-Active Starting Points for Next-Generation Antimalarials” (ACS Infect Dis, 2020)
# Test: Toxicity liver stage against HepG2, at 10uM
# Type: cell-based
# Design: test concentration 10 uM, cell line HepG2-A16-CD81EGFP
# Conditions: human, HepG2-A16-CD81EGFP cells; read-out: INHIBITION
# Outline: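 Uninfected HepG2-A16-CD81EGFP cells, 3 × 10^3 per well, 1536-well, plated on prespotted compound at 10 μM final, parasite-free screening media added to match infected plates; puromycin 10 μM positive, DMSO 0.5% negative; run in parallel with 48 h PbLuc assay at 37 °C, 5% CO2; viability by CellTiter-Glo luminescence, normalized to controls.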
row,Compound,cytotoxicity at 10 µM [%]
1,O=C(c1ccc(C(F)(F)F)cc1)C1CCCN(C(=O)Cn2cnnn2)C1 (stereo unspecified),-5.34
2,O=C(CCNc1ncccn1)Nc1ccc(Cn2cncn2)cc1,2.5
3,Cc1cccnc1NC(=O)C1CSc2ncc(C)c(=O)n2C1 (stereo unspecified),-1.62
4,CC(C)(C)CC(=O)NCCn1ccc(-c2ccncc2)n1,-3.4
5,O=C(NCC1CC1)C1CCC2(CCN(C(=O)c3ccoc3)CC2)O1 (stereo unspecified),4.97
6,Cc1nnc(N2C[C@@H]3CCCO[C@@H]3[C@H](N(C)C)C2)s1,17.5
7,O=C1NC2(CCN(C(=O)Cc3ccsc3)CC2)CC1c1ccccc1 (stereo unspecified),-2.04
8,CN1CC(=O)N(c2cccc(F)c2)CC12CCN(Cc1ccccn1)C2 (stereo unspecified),2.49
9,COc1ccc(OC)c(NC(=O)N2CCCC2c2ccco2)c1 (stereo unspecified),-6.57
10,C[C@@H]1C[C@@H]2CCN(C(=O)c3cnccn3)C[C@H]2O1,-10.6
11,CCN(CC)C(=O)CCn1ncc2c(Cl)cccc21,12.4
12,CS(=O)(=O)N1CCc2ccc(C(=O)N3CCn4ncnc4C3)cc21,-7.79
13,Cc1nc(N2CCOCC2)sc1C(=O)NCC(C)(C)N1CCCCC1,5.7
14,Cc1nc(-c2ccc(CNS(=O)(=O)N(C)C)cc2)ccc1C(N)=O,-8.53
15,CC1(C(=O)NC2CCCC2)CCCN(c2cnccn2)C1 (stereo unspecified),-5.81
16,Cc1cc2n(n1)[C@@H](C(F)(F)F)C[C@@H](C1CCN(C(=O)C3CC3)CC1)N2,-41
17,CCn1ccc(C(=O)N2CCCC2(C)c2nc(C)cc(N(C)C)n2)n1 (stereo unspecified),-7.56
18,O=c1[nH]c(N2CCOCC2)nc2c1CN(Cc1cccnc1)CC2,12.3
19,Cc1cc(C2CCN(C(=O)c3cnn(C)c3)CC2)ccn1,-17.8
20,CN1CCCC(c2cccc(CCC(N)=O)n2)C1 (stereo unspecified),2.9
21,CN1CCCC[C@@H]2[C@H]1[C@@H](c1ccccc1)CCN2C(=O)c1ccncc1,-13
22,O=C(NCCNC(=O)C1CCN(CC(F)(F)F)CC1)c1ccoc1,5.09
23,Cc1ccc(S(=O)(=O)NCc2[nH]ncc2Br)cc1C,5.23

row,Compound,cytotoxicity at 10 µM [%]
1,COCCN1CCN(CC(=O)NC2(C#N)CCCC2)CC1C (stereo unspecified),10.7
2,CCCS(=O)(=O)CCN1CCN(C(C#N)c2ccccc2)CC1 (stereo unspecified),-5.02
3,CC(C)Cc1nc(C[S+]([O-])CC(=O)NCc2ccccc2)no1 (stereo unspecified),-6.45
4,Cc1ncc2c(n1)CN(Cc1nc(-c3ccsc3)oc1C)CC2,1.97
5,CC(C)OCCC(=O)NCC(O)c1c(F)cccc1F (stereo unspecified),-6.51
6,CC(C)n1cnnc1CNC(=O)c1cnc2ccccc2n1,7.01
7,CCc1ccc(O)c(C(=O)N2CCN(CC(=O)N3CCCCC3)CC2)c1,9.06
8,COC(=O)c1ccc(N(C(=O)c2cccnc2C)C(C)C)c(C)c1,-8.58
9,CCN(CC1CCOC1)C(=O)NCc1ccc(-n2cncn2)nc1 (stereo unspecified),0.0529
10,CC(c1cccnc1)N1CCN(C(=O)NCc2cnn(C)c2)CC1 (stereo unspecified),-2.38
11,O=C(Cc1ccc2c(c1)CCO2)Nc1cccnc1-n1cncn1,3.94
12,CC(c1ccc(Cl)cc1)N1CCN(CCCS(C)(=O)=O)CC1 (stereo unspecified),-8.73
13,Cc1nc2n(n1)CC(Nc1ccnc(-c3ccccc3)n1)CC2 (stereo unspecified),3.43
14,O=C(Nc1cccc(CN2CCC(CO)CC2)c1)c1cc(Cl)c[nH]1,-150
15,COCCn1ccc(NC(=O)Nc2ccncc2)n1,4.49
16,CC(C)c1cc(C(=O)N2CCOCC2CC(=O)c2ccco2)nn1C (stereo unspecified),5.52
17,CCc1ncc2c(n1)CN(CCCOc1ccc(C#N)cc1)CC2,16.4
18,CC(c1nc(C2CC2)no1)N(C)Cc1ccc(C#N)cc1 (stereo unspecified),4.15
19,COc1ccccc1CCNC(=O)CNC1CCc2nc(C)nn2C1 (stereo unspecified),-12.3
20,CCOc1ncccc1C(=O)Nc1c(C)cnn1CC1CC1,1.62
21,CC(C)c1cccc(-n2cc(O)c(C(N)=O)n2)c1,-5.93
22,CN(C)CC(=O)N1CCN(c2cc(N3CCCC3CO)ncn2)CC1 (stereo unspecified),-4.19
23,NC(=O)c1ccc(CNC2CCCSC2)cc1 (stereo unspecified),-9.44

row,Compound,cytotoxicity at 10 µM [%]
1,CCc1noc(CN(C)CCC(=O)Nc2ccc(Cl)cc2)n1,2.78
2,CC(C(=O)N1CCc2sccc2C1)N1CCC(S(N)(=O)=O)CC1 (stereo unspecified),9.26
3,CC(C)C(O)CNC(=O)Nc1cnn(C(C)C)c1 (stereo unspecified),3.57
4,O=S(=O)(CCNCc1cccc2c1OCCO2)N1CCOCC1,-10.9
5,N#Cc1cc(NC(=O)c2ccccc2)ccc1N1CCC(O)CC1,-9.55
6,CNC(=O)Nc1cc(-c2ccc(Br)cc2)nn1CCO,-1.35
7,O=C(NCCCNC(=O)c1cccc(O)c1)Nc1ccc(F)cc1F,-11
8,COCC1CN(Cc2ccncc2)Cc2nn(C)cc21 (stereo unspecified),-74.1
9,COc1cccc(CC(=O)N2CCc3ncnc(NC(C)C)c3CC2)c1,6.56
10,CNc1nccc(-c2cnc3sc(C)c(C)n3c2=O)n1,-2.78
11,O=c1c(-c2ccnc(N3CCC[C@H]3CO)n2)cnc2sccn12,-6.3
12,CN(CCO)c1ncc(-c2ccc(NC(=O)[C@@H]3CCCCN3)cc2)cn1,0.609
13,COCCCN1CC2(CCCN(c3ncnc4[nH]cnc34)C2)CCC1=O (stereo unspecified),-2.95
14,COCCN(Cc1nccs1)C(=O)c1cc(-c2ccc(C)s2)n[nH]1,-8.84
15,CC(C)(CN1CCC2(CCOCC2)CC1)N1CCOCC1,-148
16,CCC(CO)NC(=O)c1cc(COc2ccc(OC)cc2Cl)[nH]n1 (stereo unspecified),2.2
17,Cc1noc2ncnc(N3CCC(O)(Cn4ccnc4)CC3)c12,0.648
18,O=C(c1ccc(-c2cc[nH]n2)cc1)N1CC[C@H](CO)[C@H](O)C1,4.52
19,CCn1ncnc1CN(C/C=C/c1ccccc1)CCOC,4.3
20,COCCn1ccnc1-c1[nH]cnc1C,-18.4
21,COCC(=O)N1CCCC(COc2ccccc2C)C1 (stereo unspecified),2.06
22,CN(Cc1ccccc1)C1(C(=O)NC(CO)CO)Cc2ccccc2C1,2.59
23,COC(=O)NCC(=O)N(C)CC1Cc2ccccc2CN1C (stereo unspecified),-6.24

row,Compound,cytotoxicity at 10 µM [%]
1,COc1cccc(CC2CN(C3CC(C)(C)NC(C)(C)C3)CCO2)c1 (stereo unspecified),-91.7
2,COCCNC(=O)c1cc(S(=O)(=O)N2CCCCC2)cs1,-8.94
3,NC(=O)c1c[nH]nc1NC(=O)c1cccc(Cl)c1,-2.39
4,CCn1cnnc1CNC(=O)N1CCN(c2cccc(C)c2)CC1,-3.42
5,O=C(c1cc2c(s1)CCOC2)N1CCCCC1Cn1cccn1 (stereo unspecified),-6.52
6,c1ccc2oc(CN3CCCC3Cn3cncn3)nc2c1 (stereo unspecified),-17.2
7,CCC(NC(=O)COC)c1ccccc1OCC(=O)N1CCCC1 (stereo unspecified),-6.39
8,c1cncc(COc2ccccc2CNC2CCc3ncnn3C2)c1 (stereo unspecified),-3.69
9,CCN(Cc1ccc2c(c1)OCCO2)C(=O)c1ccc(C)[nH]c1=O,-4.6
10,Cc1cnn(CCNCc2csc(-c3ccco3)n2)c1,-5.28
11,Cc1nc(CSCCC(=O)NCc2ccncc2)cs1,-15.6
12,OC(CN1CCC(c2ccn[nH]2)CC1)c1cc(F)ccc1F (stereo unspecified),-12.3
13,O=C(c1cc2c(F)cccc2[nH]1)N1CCCCC1Cn1cccn1 (stereo unspecified),-7.95
14,CCc1nc(C2CCCN2Cc2cnc(C)cn2)no1 (stereo unspecified),-14.6
15,Cc1cc(C)n(CC2CCCN2C(=O)c2ccc(NC3CC3)nc2)n1 (stereo unspecified),6.53
16,CC(C)C1CCCN1CCCc1nc(-c2cccs2)no1 (stereo unspecified),-16
17,O=C1COc2c(cccc2C(=O)N2CCCC(n3cccn3)C2)N1 (stereo unspecified),-13.8
18,Cc1ccc(N2CCCC(NCC3=Cc4ccccc4OC3)C2)nn1 (stereo unspecified),-10.2
19,O=C(CCNC(=O)c1ccoc1)Nc1cccc(F)c1,-8.63
20,Cc1cc(C)n(CC2CCCN2C(=O)CCCc2ccccn2)n1 (stereo unspecified),-0.395
21,O=C(Cc1ccc2c(c1)CCO2)N1CCN(c2cnccn2)CC1,-11.3
22,O=C(COCc1ccccc1Cl)N1CCCC(n2cccn2)C1 (stereo unspecified),10
23,CNC(=O)[C@@H]1CN(C(=O)CCOC)C[C@H]1c1ccnc(N2CCCC2)n1,-3.43

row,Compound,cytotoxicity at 10 µM [%]
1,C[C@@H](NC(=O)c1ccc(Cl)cc1)c1onc(-c2cccnc2)c1C(=O)O,-1.6
2,O=C1CC2(CCCNC2)C(=O)N1Cc1cccc(Cl)c1 (stereo unspecified),-1.19
3,CN1CC(=O)N(c2ccsc2)CC12CCN(C(=O)N1CCCC1)C2 (stereo unspecified),-72.6
4,O=C(CC1CC1)N[C@@H]1CN(Cc2cccnc2)C[C@@H]2CCCO[C@@H]21,-0.995
5,CC(C)(N)c1nc(C(F)F)cc(=O)[nH]1,11.9
6,COc1cc(CNC(C)Cn2cccn2)cc2c1OCCO2 (stereo unspecified),1.67
7,c1cnc(N2CCOCC3(CCCN(CC4CCOCC4)C3)C2)nc1 (stereo unspecified),-8.95
8,Cn1cc(CN2C[C@@H](NC(=O)c3cscn3)[C@H]3OCCC[C@H]32)cn1,-11.7
9,CCN1C(=O)C(c2ccccc2)CC12CCN(Cc1cccnc1)CC2 (stereo unspecified),4.65
10,COCCN1C[C@H]2[C@@H](C1)N(Cc1cnn(C)c1)CC[C@H]2OC,8.47
11,COCCN1C[C@@H](c2ccccc2)[C@@]2(CCN(CC(=O)N(C)C)C2=O)C1,3.11
12,CN(C)CC(=O)N1CCCC2(CCN(c3ccccc3)C2=O)C1 (stereo unspecified),-1.24
13,CC(C)(CN)NS(=O)(=O)c1c(F)cccc1F,-8.89
14,CC(C)N1CCO[C@H]2CN(C(=O)c3ccsc3)C[C@H]21,-72
15,CO[C@H]1CCN(S(=O)(=O)c2cccs2)[C@H]1Cc1cccnc1,-75.5
16,O=C(c1ccccc1)N1C[C@H]2CCC[C@@]2(COCc2ccncc2)C1,1.59
17,CCc1c(C)[nH]c(C2(N)CCCCC2)nc1=O,-3.47
18,Cc1nn(C)cc1CN1C[C@H]2CC[C@@H](C1)N(Cc1c(C)noc1C)C2=O,5.9
19,COC(=O)Cn1c(=O)[nH]c2cn(-c3ccccc3)c(=O)n21,21.6
